The target in assay [1] is T1, Epidermal growth factor receptor (Homo sapiens, UniProt P00533). As to the kind of experiment: Inhibitory potency against protein tyrosine kinase activity associated with EGFR was evaluated using ER 22 cell membrane.
Assay [2] has as its target T1, Epidermal growth factor receptor. Conditions: ER 22; 10 uM.
Assay [3] has the same target. The assay can be described thus: Inhibition of EGFR(epidermal growth factor receptor) autophosphorylation in ER22 cell membranes.
The nature of assay [4]: Inhibition of PKA(protein kinase-A).
In assay [5] the target is Protein kinase C (PKC). The assay can be described thus: Inhibition of rat PKC(protein kinase-C). The assay is classed as protein assay. In outline:
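PKC partially purified from rat brain by DEAE-cellulose chromatography and assayed in vitro with a commercial PKC assay kit; inhibitors tested for inhibition of the kinase activity.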

The target in assay [6] is T1, Epidermal growth factor receptor. Conditions: ER 22; 100 uM.
For assay [7] the target is unchanged. Conditions: 20 uM.
The target is the same in assay [8]. The following applies: 5 uM.
For assay [9] the target is unchanged. The following applies: ER 22; 10 uM. This is another data set of the same source.
Assay [10] shares this target. Conditions: ER 22; 10 uM. This is another data set of the same source.
The target is the same in assay [11]. Conditions: ER 22; 10 uM. The source holds these as a separate data set.

Each structure is given as a SMILES string.

T1 sequence (P00533 whole entry): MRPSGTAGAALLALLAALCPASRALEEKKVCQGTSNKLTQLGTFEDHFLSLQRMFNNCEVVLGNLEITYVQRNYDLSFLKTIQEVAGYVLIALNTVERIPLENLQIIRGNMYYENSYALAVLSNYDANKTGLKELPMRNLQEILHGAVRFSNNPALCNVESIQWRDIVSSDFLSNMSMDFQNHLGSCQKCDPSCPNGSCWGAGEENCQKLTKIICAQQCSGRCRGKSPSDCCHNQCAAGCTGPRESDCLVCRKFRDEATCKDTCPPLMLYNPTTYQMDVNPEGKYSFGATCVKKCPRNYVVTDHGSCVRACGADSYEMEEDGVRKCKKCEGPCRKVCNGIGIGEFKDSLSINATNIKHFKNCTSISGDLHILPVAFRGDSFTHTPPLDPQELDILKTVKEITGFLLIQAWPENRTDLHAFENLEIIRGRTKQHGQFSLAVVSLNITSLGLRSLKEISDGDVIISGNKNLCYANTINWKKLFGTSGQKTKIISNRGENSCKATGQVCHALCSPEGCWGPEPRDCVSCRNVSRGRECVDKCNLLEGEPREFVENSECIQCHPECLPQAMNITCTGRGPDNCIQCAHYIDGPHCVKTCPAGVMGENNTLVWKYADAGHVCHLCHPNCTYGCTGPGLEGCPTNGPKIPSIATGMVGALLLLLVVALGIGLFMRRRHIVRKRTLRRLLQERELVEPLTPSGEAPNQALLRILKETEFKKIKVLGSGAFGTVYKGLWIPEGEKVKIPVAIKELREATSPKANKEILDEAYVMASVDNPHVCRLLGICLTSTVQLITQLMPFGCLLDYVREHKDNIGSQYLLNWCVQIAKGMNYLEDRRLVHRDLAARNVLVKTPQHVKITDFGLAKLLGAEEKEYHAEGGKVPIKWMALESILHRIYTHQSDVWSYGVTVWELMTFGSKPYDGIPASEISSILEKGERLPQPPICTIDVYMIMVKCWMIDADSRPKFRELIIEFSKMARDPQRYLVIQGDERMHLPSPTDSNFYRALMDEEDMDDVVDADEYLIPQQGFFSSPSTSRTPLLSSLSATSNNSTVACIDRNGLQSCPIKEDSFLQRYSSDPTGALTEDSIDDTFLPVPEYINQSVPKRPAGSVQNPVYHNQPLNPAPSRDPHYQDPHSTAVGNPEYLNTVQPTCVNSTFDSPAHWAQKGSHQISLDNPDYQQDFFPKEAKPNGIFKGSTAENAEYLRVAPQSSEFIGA

The IC50 is the concentration that inhibits the measured activity by half. A high value points to weaker potency. `CCOC(=O)Cc1cc(NCc2cc(O)ccc2O)ccc1O` returned an IC50 in [1] of 7 µM.

As for `O=C(Oc1ccccc1)c1cc(NCc2cc(O)ccc2O)ccc1O`, inhibition in assay [1] was half-maximal at 0.07 µM (IC50).

`CC(C)(C)OC(=O)c1cc(NCc2cc(O)ccc2O)ccc1O` showed an IC50 in assay [1] of 1 µM. Compared with the last molecule, the IC50 is about 14-fold higher.

In turn, `CC(C)(C)CCOC(=O)c1cc(NCc2cc(O)ccc2O)ccc1O` returned an IC50 in [1] of 0.7 µM.

As to `O=C(OCc1ccccc1)c1cc(NCc2cc(O)ccc2O)ccc1O`, in [1], the midpoint of inhibition, the IC50, lay at 0.08 µM.

Turning to `COC(=O)Cc1cc(NCc2cc(O)ccc2O)ccc1O`, the 50% inhibitory concentration (IC50) in assay [1] stood at 3 µM. `CCOC(=O)c1cc(/N=C/c2cc(O)ccc2O)ccc1O` returned an IC50 in [1] of 50 µM. This IC50 lies about 17-fold higher than the previous one. Same read-out and setting: as for `O=C(O)c1cc(/N=C/c2cc(O)ccc2O)ccc1O`, the figure is 5 µM. `O=C(Cc1cc(NCc2cc(O)ccc2O)ccc1O)NOCc1ccccc1` came in with an IC50 in assay [1] of 1 µM. For `O=C(Oc1ccc(-c2ccccc2)cc1)c1cc(NCc2cc(O)ccc2O)ccc1O`, the half-inhibitory concentration (IC50) in [1] was 5 µM. The same measure, in the same setting: as for `CCCCCCCCCCCCCCCCOC(=O)c1cc(NCc2cc(O)ccc2O)ccc1O`, the figure is more than 5 µM; as for `CCOP(=O)(Cc1cc(NCc2cc(O)ccc2O)ccc1O)OCC`, 4 µM. As usually defined, the inhibition is how much of the control response was suppressed. On to `CC(C)(C)OC(=O)c1cc(/N=C/c2cc(O)ccc2O)ccc1O`, for which the inhibition in [2] was 15%. The molecule `CC(C)(C)ONC(=O)Cc1cc(/N=C/c2cc(O)ccc2O)ccc1O` returned an IC50 in assay [1] of 31 µM. In the case of `CC(CCOC(=O)c1cc(/N=C/c2cc(O)ccc2O)ccc1O)CC(C)(C)C` (centres undefined), the inhibition in [2] came to 20%.

With `O=C(OC/C=C/c1ccccc1)c1cc(NCc2cc(O)ccc2O)ccc1O`, the IC50 in [1] came out at 1.3 µM. As to `O=C(O)Cc1cc(/N=C/c2cc(O)ccc2O)ccc1O`, the midpoint of inhibition in assay [1], the IC50, lay at 35 µM.

For the molecule `CC(COC(=O)c1cc(NCc2cc(O)ccc2O)ccc1O)Cc1ccccc1` (centres undefined), the half-inhibitory concentration (IC50) in assay [1] amounted to 0.36 µM. As to `O=C(Oc1cccc2ccccc12)c1cc(NCc2cc(O)ccc2O)ccc1O`, inhibition in assay [1] was half-maximal at 0.11 µM (IC50). This IC50 is about 3.3-fold lower than that of the molecule before. As to `Cc1cc(C)cc(COC(=O)c2cc(NCc3cc(O)ccc3O)ccc2O)c1`, in assay [1], the midpoint of inhibition, the IC50, lay at 3 µM. Compared with the last molecule, the IC50 is about 27-fold higher. Consider `CC(COC(=O)c1cc(NCc2cc(O)ccc2O)ccc1O)CC(C)(C)C` (centres undefined), for which the IC50 in [3] is 8 µM; in [1], approximately 4 µM; in [4], 10 µM; in assay [5], 300 µM.

Molecule `CC(COC(=O)c1cc(/N=C/c2cc(O)ccc2O)ccc1O)CC(C)(C)C` (centres undefined) had an IC50 in assay [1] of more than 10 µM. Turning to `O=C(Cc1cc(/N=C/c2cc(O)ccc2O)ccc1O)NOCc1ccccc1`, the half-maximal inhibitory concentration (IC50) in [1] is 50 µM. In other words, the double-digit micromolar range. The same measure, in the same setting: then `O=C(Oc1ccc2ccccc2c1)c1cc(NCc2cc(O)ccc2O)ccc1O`, with 0.09 µM. In assay [6], `COC(=O)c1cc(/N=C/c2cc(O)ccc2O)ccc1O` came in with an inhibition of 56%. `CCOC(=O)Cc1cc(/N=C/c2cc(O)ccc2O)ccc1O`: in assay [1], the IC50 worked out at 100 µM.

As for `CC(C)(C)ONC(=O)c1cc(NCc2cc(O)ccc2O)ccc1O`, the IC50 in assay [1] is 0.1 µM. Also, the inhibition in assay [7] was 35%. As for `O=C(O)c1cc(NCc2cc(O)ccc2O)ccc1O` [LAVENDUSTIN C], the IC50 in [4] and in assay [5] was more than 100 µM each time. Molecule `O=C(O)Cc1cc(NCc2cc(O)ccc2O)ccc1O` displayed an IC50 in [1] of 6 µM. Molecule `CC(C)(C)ONC(=O)Cc1cc(NCc2cc(O)ccc2O)ccc1O` displayed an IC50 in assay [1] of 5 µM. `COC(=O)c1cc(NCc2cc(O)ccc2O)ccc1O`: the IC50 was determined as 1 µM in [3], 0.6 µM in [1], 150 µM in [4] and 400 µM in assay [5]. On to `CONC(=O)c1cc(NCc2cc(O)ccc2O)ccc1O`, for which half-maximal inhibition in [1] (IC50) was put at 0.3 µM. In other words, the sub-micromolar range. In assay [1], `CONC(=O)c1cc(/N=C/c2cc(O)ccc2O)ccc1O` yielded a concentration for half-maximal inhibition (IC50) of 27 µM.

For the molecule `CCOP(=O)(Cc1cc(/N=C/c2cc(O)ccc2O)ccc1O)OCC`, the concentration for half-maximal inhibition (IC50) in assay [1] was more than 100 µM. The molecule `CC(CCOC(=O)c1cc(NCc2cc(O)ccc2O)ccc1O)CC(C)(C)C` (centres undefined) had an IC50 in [1] of more than 1 µM. Still for that read-out and setting: then `CC(C)c1ccc(COC(=O)c2cc(NCc3cc(O)ccc3O)ccc2O)cc1`, with 1 µM; and `O=C(OCCCCc1ccccc1)c1cc(NCc2cc(O)ccc2O)ccc1O`, with 0.4 µM. For `O=C(NOCc1ccccc1)c1cc(/N=C/c2cc(O)ccc2O)ccc1O`, the results for the inhibition in [8] and in assay [9] were 43% and 8%, respectively. On to `O=C(OCC1CCCCC1)c1cc(NCc2cc(O)ccc2O)ccc1O`, for which 1.2 µM corresponded to half-maximal inhibition in assay [1] (IC50). Turning to `CC(C)CCCC(C)CCOC(=O)c1cc(NCc2cc(O)ccc2O)ccc1O` (centres undefined), the half-maximal inhibitory concentration (IC50) in [3] amounted to 25 µM; in assay [1], 7 µM; in assay [4], 10 µM. `COC(=O)Cc1cc(/N=C/c2cc(O)ccc2O)ccc1O` displayed an IC50 in assay [1] of 100 µM. In the case of `O=C(OCCC12C[C@H]3C[C@@H](C1)C[C@@H](C2)C3)c1cc(NCc2cc(O)ccc2O)ccc1O`, the IC50 in [1] is more than 5 µM. Turning to `O=C(OCCc1ccccc1)c1cc(NCc2cc(O)ccc2O)ccc1O`, the 50% inhibitory concentration (IC50) in assay [3] came out at 0.2 µM; in assay [1], 0.13 µM; in assay [4], 4 µM. With `CC(CCOC(=O)c1cc(NCc2cc(O)ccc2O)ccc1O)c1ccccc1` (centres undefined), inhibition in assay [1] was half-maximal at 0.4 µM (IC50). `O=C(NO)c1cc(NCc2cc(O)ccc2O)ccc1O` registered an IC50 in assay [1] of 0.4 µM. That is a sub-micromolar value. `O=C(OCCCc1ccccc1)c1cc(NCc2cc(O)ccc2O)ccc1O`: the IC50 in [3] was 0.7 µM; in assay [1], 0.03 µM; in assay [4], 11 µM; in assay [5], more than 20 µM.

In the case of `CC(C)(C)CCOC(=O)c1cc(/N=C/c2cc(O)ccc2O)ccc1O`, the inhibition in [10] is 10%.

In assay [1], `O=C(NOCc1ccccc1)c1cc(NCc2cc(O)ccc2O)ccc1O` showed an IC50 of 0.05 µM. That is a double-digit nanomolar value. The molecule `CC(C)CCCC(C)CCOC(=O)c1cc(/N=C/c2cc(O)ccc2O)ccc1O` (centres undefined) yielded an inhibition in assay [11] of 20%.

`O=P(O)(O)Cc1cc(NCc2cc(O)ccc2O)ccc1O` yielded an IC50 in assay [1] of 3 µM. Take `CC(C)(C)ONC(=O)c1cc(/N=C/c2cc(O)ccc2O)ccc1O`: the inhibition in assay [2] came out at 20%.

Turning to `O=C(Oc1cccc(O)c1)c1cc(NCc2cc(O)ccc2O)ccc1O`, inhibition in assay [1] was half-maximal at 0.09 µM (IC50).

In assay [1], `CCOC(=O)c1cc(NCc2cc(O)ccc2O)ccc1O` returned a concentration for half-maximal inhibition (IC50) of 0.4 µM.

These data come from ChEMBL document CHEMBL1127676, “Structure-activity relationships in a series of 5-[(2,5-dihydroxybenzyl)amino]salicylate inhibitors of EGF-receptor-associated tyrosine kinase: importance of additional hydrophobic aromatic interactions” (J Med Chem, 1994).
